From ChEMBL document CHEMBL2062487, “Design, synthesis and evaluation of clinafloxacin triazole hybrids as a new type of antibacterial and antifungal agents” (2012)
In brackets after ≈: the same amount, converted by molar mass.

Tests used:
Type in all cases: functional
Staphylococcus aureus [1] = assay: Antibacterial activity against methicillin-resistant Staphylococcus aureus N 315 by two fold broth dilution method; details: N315
Outline: (§1)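 Twofold broth dilution in 96-well microtest plates following NCCLS guidance. Endpoint is the MIC (µg/mL), the lowest concentration that inhibits growth. Clinafloxacin, chloramphenicol and fluconazole served as positive controls.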

Staphylococcus aureus [2] = assay: Antibacterial activity against Staphylococcus aureus ATCC […] by two fold broth dilution method
Outline: (§2)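 MIC was determined by twofold broth dilution in microplates, following NCCLS recommendations. Clinafloxacin, chloramphenicol and fluconazole served as positive controls. Values are given in μg/mL.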

Bacillus subtilis = assay: Antibacterial activity against Bacillus subtilis ATCC 6633 by two fold broth dilution method; outline: as §2
Micrococcus luteus = assay: Antibacterial activity against Micrococcus luteus ATCC 4698 by two fold broth dilution method; details: NCTC 2665; outline: as §2
Escherichia coli = assay: Antibacterial activity against Escherichia coli JM109 by two fold broth dilution method; outline: as §2
Shigella dysenteriae = assay: Antibacterial activity against Shigella dysenteriae by two fold broth dilution method; outline: as §1
Pseudomonas aeruginosa = assay: Antibacterial activity against Pseudomonas aeruginosa by two fold broth dilution method; outline: as §2
[3] = Antibacterial activity against Bacillus proteus by two fold broth dilution method; outline: as §2
Candida albicans = assay: Antifungal activity against Candida albicans ATCC 76615 by two fold broth dilution method; outline: as §2
Candida = assay: Antifungal activity against Candida mycoderma by two fold broth dilution method; outline: as §2
Bacillus = assay: Ratio of clinafloxacin MIC to compound MIC for Bacillus proteus

Row | SMILES | MIC (Staphylococcus aureus [1]) | MIC (Staphylococcus aureus [2]) | MIC (Bacillus subtilis) | MIC (Micrococcus luteus) | MIC (Escherichia coli) | MIC (Shigella dysenteriae) | MIC (Pseudomonas aeruginosa) | MIC [3] | MIC (Candida albicans) | MIC (Candida) | Ratio (Bacillus)
1 | Fc1ccc(C2(Cn3cncn3)CO2)cc1F (racemic) | 256 µg/mL (≈ 1080 µM) | 256 µg/mL (≈ 1080 µM) | 32 µg/mL (≈ 135 µM) | 8 µg/mL (≈ 33.7 µM) | 128 µg/mL (≈ 540 µM) | 64 µg/mL (≈ 270 µM) | 64 µg/mL (≈ 270 µM) | 64 µg/mL (≈ 270 µM) | 128 µg/mL (≈ 540 µM) | 8 µg/mL (≈ 33.7 µM) | 
2 | Clc1ccc(C2(Cn3cncn3)CO2)c(Cl)c1 (racemic) | 256 µg/mL (≈ 948 µM) | 256 µg/mL (≈ 948 µM) | 32 µg/mL (≈ 118 µM) | 32 µg/mL (≈ 118 µM) | 256 µg/mL (≈ 948 µM) | 64 µg/mL (≈ 237 µM) | 128 µg/mL (≈ 474 µM) | 64 µg/mL (≈ 237 µM) | 32 µg/mL (≈ 118 µM) | 16 µg/mL (≈ 59.2 µM) | 
3 | Cc1ccc(C(O)(CNC2CCN(c3c(F)cc4c(=O)c(C(=O)O)cn(C5CC5)c4c3Cl)C2)Cn2cncn2)cc1 (racemic) | 0.25 µg/mL (≈ 0.43 µM) | 2 µg/mL (≈ 3.44 µM) | 0.5 µg/mL (≈ 0.861 µM) | 2 µg/mL (≈ 3.44 µM) | 1 µg/mL (≈ 1.72 µM) | 0.5 µg/mL (≈ 0.861 µM) | 0.5 µg/mL (≈ 0.861 µM) | 0.5 µg/mL (≈ 0.861 µM) | 0.5 µg/mL (≈ 0.861 µM) | 0.5 µg/mL (≈ 0.861 µM) | 
4 | O=C(O)c1cn(C2CC2)c2c(Cl)c(N3CCC(NCC(O)(Cn4cncn4)c4ccc(Cl)cc4)C3)c(F)cc2c1=O (racemic) | > 512 µg/mL | > 512 µg/mL | > 512 µg/mL | > 512 µg/mL | 32 µg/mL (≈ 53.2 µM) | > 512 µg/mL | > 512 µg/mL | 512 µg/mL (≈ 851 µM) | > 512 µg/mL | > 512 µg/mL | 
5 | O=C(O)c1cn(C2CC2)c2c(Cl)c(N3CCC(NCC(O)(Cn4cncn4)c4ccc(F)cc4)C3)c(F)cc2c1=O (racemic) | 2 µg/mL (≈ 3.42 µM) | 2 µg/mL (≈ 3.42 µM) | 1 µg/mL (≈ 1.71 µM) | 0.5 µg/mL (≈ 0.855 µM) | 1 µg/mL (≈ 1.71 µM) | 0.5 µg/mL (≈ 0.855 µM) | 0.5 µg/mL (≈ 0.855 µM) | 0.5 µg/mL (≈ 0.855 µM) | 1 µg/mL (≈ 1.71 µM) | 0.5 µg/mL (≈ 0.855 µM) | 
6 | O=C(O)c1cn(C2CC2)c2c(Cl)c(N3CCC(NCC(O)(Cn4cncn4)c4ccc(Cl)c(Cl)c4)C3)c(F)cc2c1=O (racemic) | 0.25 µg/mL (≈ 0.393 µM) | 8 µg/mL (≈ 12.6 µM) | 32 µg/mL (≈ 50.3 µM) | 0.5 µg/mL (≈ 0.786 µM) | 4 µg/mL (≈ 6.29 µM) | 0.5 µg/mL (≈ 0.786 µM) | 0.5 µg/mL (≈ 0.786 µM) | 0.25 µg/mL (≈ 0.393 µM) | 2 µg/mL (≈ 3.15 µM) | 0.5 µg/mL (≈ 0.786 µM) | 
7 | O=C(O)c1cn(C2CC2)c2c(Cl)c(N3CCC(NCC(O)(Cn4cncn4)c4ccc(F)c(F)c4)C3)c(F)cc2c1=O (racemic) | 0.5 µg/mL (≈ 0.829 µM) | 0.5 µg/mL (≈ 0.829 µM) | 0.5 µg/mL (≈ 0.829 µM) | 0.5 µg/mL (≈ 0.829 µM) | 1 µg/mL (≈ 1.66 µM) | 0.5 µg/mL (≈ 0.829 µM) | 0.5 µg/mL (≈ 0.829 µM) | 0.5 µg/mL (≈ 0.829 µM) | 0.5 µg/mL (≈ 0.829 µM) | 0.5 µg/mL (≈ 0.829 µM) | 
8 | O=C(O)c1cn(C2CC2)c2c(Cl)c(N3CCC(NCC(O)(Cn4cncn4)c4ccc(Cl)cc4Cl)C3)c(F)cc2c1=O (racemic) | 4 µg/mL (≈ 6.29 µM) | 4 µg/mL (≈ 6.29 µM) | 32 µg/mL (≈ 50.3 µM) | 0.5 µg/mL (≈ 0.786 µM) | 4 µg/mL (≈ 6.29 µM) | 0.5 µg/mL (≈ 0.786 µM) | 2 µg/mL (≈ 3.15 µM) | 1 µg/mL (≈ 1.57 µM) | 4 µg/mL (≈ 6.29 µM) | 0.5 µg/mL (≈ 0.786 µM) | 
9 | O=C(O)c1cn(C2CC2)c2c(Cl)c(N3CCC(NCC(O)(Cn4cncn4)c4ccc(F)cc4F)C3)c(F)cc2c1=O (racemic) | 0.25 µg/mL (≈ 0.415 µM) | 0.5 µg/mL (≈ 0.829 µM) | 0.5 µg/mL (≈ 0.829 µM) | 0.5 µg/mL (≈ 0.829 µM) | 1 µg/mL (≈ 1.66 µM) | 0.5 µg/mL (≈ 0.829 µM) | 0.5 µg/mL (≈ 0.829 µM) | 0.25 µg/mL (≈ 0.415 µM) | 0.5 µg/mL (≈ 0.829 µM) | 0.5 µg/mL (≈ 0.829 µM) | 2
10 | O=C(N[C@H](CO)[C@H](O)c1ccc([N+](=O)[O-])cc1)C(Cl)Cl [CHLORAMPHENICOL] | 16 µg/mL (≈ 49.5 µM) | 16 µg/mL (≈ 49.5 µM) | 32 µg/mL (≈ 99 µM) | 8 µg/mL (≈ 24.8 µM) | 32 µg/mL (≈ 99 µM) | 32 µg/mL (≈ 99 µM) | 32 µg/mL (≈ 99 µM) | 32 µg/mL (≈ 99 µM) | > 512 µg/mL | > 512 µg/mL | 
11 | NC1CCN(c2c(F)cc3c(=O)c(C(=O)O)cn(C4CC4)c3c2Cl)C1 (stereo unspecified) [CLINAFLOXACIN] | 1 µg/mL (≈ 2.73 µM) | 0.5 µg/mL (≈ 1.37 µM) | 0.5 µg/mL (≈ 1.37 µM) | 0.5 µg/mL (≈ 1.37 µM) | 0.5 µg/mL (≈ 1.37 µM) | 1 µg/mL (≈ 2.73 µM) | 0.5 µg/mL (≈ 1.37 µM) | 0.5 µg/mL (≈ 1.37 µM) | > 512 µg/mL | > 512 µg/mL | 
12 | OC(Cn1cncn1)(Cn1cncn1)c1ccc(F)cc1F [FLUCONAZOLE] | > 512 µg/mL | > 512 µg/mL | > 512 µg/mL | > 512 µg/mL | > 512 µg/mL | > 512 µg/mL | > 512 µg/mL | > 512 µg/mL | 0.5 µg/mL (≈ 1.63 µM) | 0.5 µg/mL (≈ 1.63 µM) | 
